Experimental data of several laboratories.
CNR1: Cannabinoid receptor 1 (CNR1, Homo sapiens, UniProt P21554)
BCL2L1: Bcl-2-like protein 1 (BCL2L1, Homo sapiens, UniProt Q07817)

CCc1ccc(Cn2nnc3c4ccc(F)cc4c(=O)[nH]c32)cc1  IC50 (Poly [ADP-ribose] polymerase 1 (PARP1, Homo sapiens, UniProt P09874); enzyme activity, inhibitor, fluorescence): > 10000 nM
NC(=O)c1nnn(Cc2cc(Cl)c(C(=O)c3ccc(Cl)cc3)c(Cl)c2)c1N  IC50 (CNR1; cAMP, antagonist): 1550 nM
C[C@]12C=CC(=O)N[C@@H]1CC[C@@H]1[C@@H]2CC[C@]2(C)[C@@H](C(=O)Nc3cc(C(F)(F)F)ccc3C(F)(F)F)CC[C@@H]12  IC50 (3-oxo-5-alpha-steroid 4-dehydrogenase 1 (SRD5A1, Homo sapiens, UniProt P18405); enzyme activity in cells, inhibitor): 16 nM
Cc1cc(C)c2c(N)c(C(=O)Nc3ccon3)sc2n1  Ki (Adenosine receptor A2a (ADORA2A, Homo sapiens, UniProt P29274); ligand displacement, radioligand): 500 nM
Cc1ncsc1-c1ccc([C@H](C)NC(=O)[C@@H]2C[C@@H](O)CN2C(=O)[C@@H](NC(=O)CCCCCC(=O)N2CCN(CC[C@H](CSc3ccccc3)Nc3ccc(S(=O)(=O)NC(=O)c4ccc(N5CCN(CC6=C(c7ccc(Cl)cc7)CCC(C)(C)C6)CC5)cc4)cc3S(=O)(=O)C(F)(F)F)CC2)C(C)(C)C)cc1  Ki (BCL2L1; ligand displacement, AlphaScreen): 1.46 nM
Cn1cc2c(C(=O)O)ccc(NS(=O)(=O)c3ccc(OCC4CCC4)c(Cl)c3)c2n1  IC50 (cGMP-specific 3',5'-cyclic phosphodiesterase (PDE5A, Homo sapiens, UniProt O76074); enzyme activity): > 175000 nM
CC(C)[C@@H](CN1CCc2ccccc2C1)NC(=O)c1cccc(-c2cccc(C#N)c2)c1  Ki (Mu-type opioid receptor (Oprm1, Mus musculus, UniProt P42866); ligand displacement, radioligand): 4110 nM
O=c1c(NCCc2ccc(Cl)cc2)c(Nc2ccc(Cl)cc2)c1=O  IC50 (CNR1; calcium signal, antagonist, fluorescence): 214 nM
O=C(NO)c1ccc(Cn2cnc3c(Nc4cccc([N+](=O)[O-])c4)ncnc32)cc1  IC50 (Histone deacetylase 2 (HDAC2, Homo sapiens, UniProt Q92769); enzyme activity, inhibitor, fluorescence): 167 nM
Cc1ccccc1NC(=O)CSc1nc2ccccc2cc1C=Nn1c(S)nnc1-c1ccccc1  IC50 (PPO3 (Agaricus bisporus, UniProt C7FF04); enzyme activity, inhibitor): > 50000 nM
CC1(C)CCC(c2ccc(Cl)cc2)=C(CN2CCN(c3ccc(C(=O)NS(=O)(=O)c4ccc(N[C@H](CCN(CCOCCOCCOCCNc5cccc6c5C(=O)N(C5CCC(=O)NC5=O)C6=O)C5CCC5)CSc5ccccc5)c(S(=O)(=O)C(F)(F)F)c4)cc3)CC2)C1 (stereo partly drawn)  Ki (BCL2L1; ligand displacement, AlphaScreen): 9.02 nM
CCNC(=O)c1nc(N2CCc3cccc(C(=O)Nc4nc5ccccc5s4)c3C2)ccc1-c1cnn(CC23CC4CC(CC(C4)C2)C3)c1C  Ki (BCL2L1; ligand displacement, AlphaScreen): 1.32 nM
Cc1ccccc1-c1cc(=O)oc2cc(OC(C)C(=O)N(C)C)ccc12 (stereo not drawn)  IC50 (DNA-directed RNA polymerase, mitochondrial (POLRMT, Homo sapiens, UniProt O00411); enzyme activity, inhibitor): 22.2 nM
Cn1cc(C2=C(c3cn(CCCSC(=N)N)c4ccccc34)C(=O)NC2=O)c2ccccc21  IC50 (Serine/threonine-protein kinase VRK2 (VRK2, Homo sapiens, UniProt Q86Y07); enzyme activity, inhibitor): 26900 nM
CCS(=O)(=O)NC(=O)c1nc(N2CCc3cccc(C(=O)Nc4nc5ccccc5s4)c3C2)ccc1-c1cnn(CC23CC4CC(CC(C4)C2)C3)c1C  Ki (BCL2L1; ligand displacement, AlphaScreen): 0.0142 nM
